Measured values: ChEMBL document CHEMBL3621200, “Toward the discovery of dual HCMV-VZV inhibitors: Synthesis, structure activity relationship analysis, and cytotoxicity studies of long chained 2-uracil-3-yl-N-(4-phenoxyphenyl)acetamides” (Bioorg Med Chem, 2015)
Activity calls are given as the source filed them. The calls are words filed in the database; no cut-off is given here.

Legend:
Sindbis virus = experiment: Antiviral activity against Sindbis virus; assay type: functional, organism-based
[1] = system: Vesicular stomatitis virus; experiment: Antiviral activity against Vesicular stomatitis virus; assay type: functional, organism-based
How it was run: (§1)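 Confluent cell monolayers (HEL, Vero, HeLa or MDCK) in 96-well plates were infected with 100 CCID50 of virus in the presence of varying compound concentrations. Cytopathicity was scored once it reached completion in untreated infected controls.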

[2] = Cytotoxicity against human cytomegalovirus infected HEL cells assessed as alteration of cell morphology incubated for 3 days by microscopy; assay type: cell-based; settings: HEL cells infected with human cytomegalovirus
How it was run: (§2)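 Cytotoxicity was given as the minimum cytotoxic concentration (MCC): the compound concentration causing a microscopically detectable change in HEL cell morphology.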

Influenza A virus H3N2 = experiment: Antiviral activity against Influenza A virus H3N2; assay type: functional, organism-based; how it was run: as §1
Feline coronavirus = experiment: Antiviral activity against Feline coronavirus; assay type: functional, organism-based
Human alphaherpesvirus 1 = experiment: Antiviral activity against HSV1 KOS; assay type: functional, organism-based
How it was run: (§3)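 Confluent cell monolayers in 96-well plates were inoculated with 100 CCID50 of virus together with varying compound concentrations. Cytopathicity was scored once it reached completion in untreated infected controls.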

[3] = system: Human herpesvirus 2 strain G; experiment: Antiviral activity against HSV2 G Lyons; assay type: functional, organism-based
Vaccinia virus = experiment: Antiviral activity against Vaccinia virus Lederle; assay type: functional, organism-based; settings: Orthopoxvirus vaccinia; how it was run: as §1
Human betaherpesvirus 5 [4] = experiment: Antiviral activity against human cytomegalovirus Davis infected in HEL cells assessed as reduction in viral plaque formation; assay type: functional, organism-based; settings: Human betaherpesvirus 5, Davis
How it was run: (§4)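 Confluent HEL fibroblasts were infected with 100 PFU of HCMV in the presence of varying compound concentrations. Plaques were counted once plaque formation was complete in untreated infected controls.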

[5] = system: Human immunodeficiency virus 1; experiment: Antiviral activity against HIV1 3B infected in human CEM cells assessed as reduction in virus- induced cytopathicity incubated for 4 to 5 days by microscopy based virus syncytium formation assay; assay type: functional, organism-based; settings: CCRF-CEM
How it was run: (§5)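 CEM cells at ~3 × 10^5 cells/mL, infected with 100 CCID50 of HIV per mL in the presence of compound dilutions. Incubated 4–5 days at 37 °C in humidified CO2. Syncytium (giant cell) formation scored by microscopy.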

[6] = system: Human immunodeficiency virus 2; experiment: Antiviral activity against HIV2 ROD infected in human CEM cells assessed as reduction in virus- induced cytopathicity incubated for 4 to 5 days by microscopy based virus syncytium formation assay; assay type: functional, organism-based; settings: ISOLATE ROD, CCRF-CEM; how it was run: as §5
Human respirovirus 3 = experiment: Antiviral activity against Parainfluenza 3 virus; assay type: functional, organism-based
[7] = Cytotoxicity against Varicella zoster virus infected HEL cells assessed as alteration of cell morphology incubated for 3 days by microscopy; assay type: cell-based; settings: human, HEL cells infected with Varicella zoster virus; how it was run: as §2
Influenza A virus = experiment: Antiviral activity against Influenza A virus H1N1; assay type: functional, organism-based; how it was run: as §1
Human betaherpesvirus 5 [8] = experiment: Antiviral activity against human cytomegalovirus AD169 infected in HEL cells assessed as reduction in viral plaque formation; assay type: functional, organism-based; settings: Human betaherpesvirus 5, AD169, HEL; how it was run: as §4
Coxsackievirus B4 = experiment: Antiviral activity against Human coxsackievirus B4; assay type: functional, organism-based
Punta Toro virus = experiment: Antiviral activity against Punta Toro virus; assay type: functional, organism-based
Influenza B virus = experiment: Antiviral activity against Influenza B virus; assay type: functional, organism-based; how it was run: as §1
[9] = system: Mammalian orthoreovirus 1; experiment: Antiviral activity against Reovirus 1; assay type: functional
Human alphaherpesvirus 2 = experiment: Antiviral activity against HSV2 Lyons; assay type: functional, organism-based; how it was run: as §3
HEL = experiment: Cytotoxicity against human cytomegalovirus infected HEL cells assessed as cell growth inhibition incubated for 3 days by coulter counter method; assay type: cell-based; settings: 72 h
How it was run: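 HEL cells were seeded at 5 × 10^3 cells/well and left to adhere and proliferate for 24 h, then compound-containing medium was added. After 3 days at 37 °C, cells were counted with a Coulter counter.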

Structure (SMILES) | inhibition (Sindbis virus) | inhibition [1] | MCC at 72 h [2] | inhibition (Influenza A virus H3N2) | inhibition (Feline coronavirus) | inhibition (Human alphaherpesvirus 1) | inhibition [3] | inhibition (Vaccinia virus) | EC50 (Human betaherpesvirus 5 [4]) | inhibition [5] | inhibition [6] | inhibition (Human respirovirus 3) | MCC at 72 h [7] | inhibition (Influenza A virus) | EC50 (Human betaherpesvirus 5 [8]) | inhibition (Coxsackievirus B4) | inhibition (Punta Toro virus) | inhibition (Influenza B virus) | inhibition [9] | inhibition (Human alphaherpesvirus 2) | other results
O=C(Cn1c(=O)ccn(COCCOCc2ccc(Br)cc2)c1=O)Nc1ccc(Oc2ccccc2)cc1 | inactive | inactive | 100 µM | inactive | inactive | inactive | inactive | inactive | > 20 µM | inactive | inactive | inactive | > 100 µM | inactive | > 20 µM | inactive | inactive | inactive | inactive | inactive | –
O=C(Cn1c(=O)ccn(CCCCCCc2ccccc2)c1=O)Nc1ccc(Oc2ccccc2)cc1 | inactive | inactive | 100 µM | inactive | inactive | inactive | inactive | inactive | > 20 µM | inactive | inactive | inactive | > 100 µM | inactive | > 20 µM | inactive | inactive | inactive | inactive | inactive | –
Nc1nc(O)c2ncn(COC(CO)CO)c2n1 [GANCICLOVIR] | – | – | > 350 µM | – | – | – | – | – | – | – | – | – | – | – | – | – | – | – | – | – | CC50 (HEL): ≥ 319 µM
O=C(Cn1c(=O)ccn(CCCCCOc2ccc(Br)cc2)c1=O)Nc1ccccc1 | inactive | inactive | 20 µM | inactive | inactive | inactive | inactive | inactive | > 4 µM | inactive | inactive | inactive | ≥ 20 µM | inactive | > 4 µM | inactive | inactive | inactive | inactive | inactive | –
O=C(Cn1c(=O)ccn(CCCCCOc2ccc(Br)cc2)c1=O)Nc1ccc(OCc2ccccc2)cc1 | inactive | inactive | ≥ 20 µM | inactive | inactive | inactive | inactive | inactive | 4 µM | inactive | inactive | inactive | ≥ 20 µM | inactive | > 20 µM | inactive | inactive | inactive | inactive | inactive | –
O=C(Cn1c(=O)c(I)cn(CCCCCOc2ccc(Br)cc2)c1=O)Nc1ccc(Oc2ccccc2)cc1 | inactive | inactive | 100 µM | inactive | inactive | inactive | inactive | inactive | > 20 µM | inactive | inactive | inactive | > 100 µM | inactive | > 20 µM | inactive | inactive | inactive | inactive | inactive | –
